Measurements from article PMC7511286 (European Journal of Drug Metabolism and Pharmacokinetics, 2020).

Test: MAD study: safety and tolerability
Type: in vivo, human
Outline: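 Healthy males aged 18–55 took oral tablets. Treatment-emergent AEs were recorded by clinical evaluation. Vital signs (blood pressure, pulse), 12-lead and Holter ECG, physical examination, and urine and plasma laboratory tests were also assessed. AEs of special interest were hematuria and retroperitoneal colicky pain with suspected or confirmed nephrolithiasis. Subjects were hospitalized around dosing.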

## COc1cccc(-c2ccc(NC(=O)C3=C(C(=O)O)CCC3)c(F)c2)c1 [IMU-838, vidofludimus calcium]
25 mg (initiation dose), n = 8
  TEAE Abdominal pain upper: number of events: 1
  TEAE Abdominal pain upper: subjects having the event: 1 (12.5) N (%)
  TEAE Atrioventricular block first degree: number of events: 1
  TEAE Atrioventricular block first degree: subjects having the event: 1 (12.5) N (%)
  TEAE Diarrhea: subjects having the event: 1 (12.5) N (%)
  TEAE Nasopharyngitis: subjects having the event: 1 (12.5) N (%)
  TEAEs Cardiac disorders Total: number of events: 1
  TEAEs Cardiac disorders Total: subjects having the event: 1 (12.5) N (%)
  TEAEs Gastrointestinal disorders Total: number of events: 2
  TEAEs Gastrointestinal disorders Total: subjects having the event: 1 (12.5) N (%)
  TEAEs Infections and infestations Total: number of events: 1
  TEAEs Infections and infestations Total: subjects having the event: 1 (12.5) N (%)
  TEAEs Total: number of events: 4
  TEAEs Total: subjects having the event: 3 (37.5) N (%)
30 mg once daily
  number of drug-related TEAEs: 18
30 mg, n = 12
  TEAE Abdominal pain: number of events: 1
  TEAE Abdominal pain: subjects having the event: 1 (8.3) N (%)
  TEAE Feces soft: number of events: 2
  TEAE Feces soft: subjects having the event: 2 (16.7) N (%)
  TEAE Flatulence: subjects having the event: 6 (50.0) N (%)
  TEAE Gamma–glutamyl transferase increased: number of events: 2
  TEAE Gamma–glutamyl transferase increased: subjects having the event: 1 (8.3) N (%)
  TEAE Headache: subjects having the event: 1 (8.3) N (%)
  TEAE Lipase increased: number of events: 1
  TEAE Lipase increased: subjects having the event: 1 (8.3) N (%)
  TEAE Musculoskeletal discomfort: number of events: 1
  TEAE Musculoskeletal discomfort: subjects having the event: 1 (8.3) N (%)
  TEAE Nausea: subjects having the event: 1 (8.3) N (%)
  TEAEs Gastrointestinal disorders Total: number of events: 14
  TEAEs Gastrointestinal disorders Total: subjects having the event: 7 (58.3) N (%)
  TEAEs Investigations Total: number of events: 3
  TEAEs Investigations Total: subjects having the event: 2 (16.7) N (%)
  TEAEs Musculoskeletal and connective tissue disorders Total: number of events: 1
  TEAEs Musculoskeletal and connective tissue disorders Total: subjects having the event: 1 (8.3) N (%)
  TEAEs Nervous system disorders Total: number of events: 1
  TEAEs Nervous system disorders Total: subjects having the event: 1 (8.3) N (%)
  TEAEs Renal and urinary disorders Total: number of events: 1
  TEAEs Renal and urinary disorders Total: subjects having the event: 1 (8.3) N (%)
  TEAEs Total: number of events: 20
  TEAEs Total: subjects having the event: 9 (75.0) N (%)
30 mg, n = 12, based solely on a positive dip stick test
  TEAE Hemoglobinuria: subjects having the event: 1 (8.3) N (%)
40 mg once daily
  number of drug-related TEAEs: 8
40 mg, n = 12
  TEAE Arthropod bite: number of events: 1
  TEAE Arthropod bite: subjects having the event: 1 (8.3) N (%)
  TEAE Blood creatinine kinase increased: number of events: 1
  TEAE Blood creatinine kinase increased: subjects having the event: 1 (8.3) N (%)
  TEAE Fatigue: subjects having the event: 3 (25.0) N (%)
  TEAE Flatulence: subjects having the event: 1 (8.3) N (%)
  TEAE Headache: subjects having the event: 1 (8.3) N (%)
  TEAE Listless: subjects having the event: 1 (8.3) N (%)
  TEAE Sneezing: subjects having the event: 1 (8.3) N (%)
  TEAEs Gastrointestinal disorders Total: number of events: 1
  TEAEs Gastrointestinal disorders Total: subjects having the event: 1 (8.3) N (%)
  TEAEs General disorders and administration site conditions Total: number of events: 3
  TEAEs General disorders and administration site conditions Total: subjects having the event: 3 (25.0) N (%)
  TEAEs Injury, poisoning and procedural complications total: number of events: 1
  TEAEs Investigations Total: number of events: 1
  TEAEs Investigations Total: subjects having the event: 1 (8.3) N (%)
  TEAEs Nervous system disorders Total: number of events: 2
  TEAEs Nervous system disorders Total: subjects having the event: 1 (8.3) N (%)
  TEAEs Psychiatric disorders Total: number of events: 1
  TEAEs Psychiatric disorders Total: subjects having the event: 1 (8.3) N (%)
  TEAEs Renal and urinary disorders Total: number of events: 2
  TEAEs Renal and urinary disorders Total: subjects having the event: 2 (16.7) N (%)
  TEAEs Respiratory, thoracic and mediastinal disorders Total: number of events: 1
